According to ChEMBL document CHEMBL1255417, “Correlation between in vitro activity of posaconazole and in vivo efficacy against Rhizopus oryzae infection in mice” (Antimicrob Agents Chemother, 2010):
Values after ≈ are worked out from the molar mass of the structure shown. Active and inactive are the calls of the source. No cut-off for these calls is given here.

Columns and labels:
Rhizopus arrhizus [1] = assay: Antifungal activity against drug-susceptible Rhizopus oryzae UTHSC 06-1080 after 24 to 48 hrs; type: functional
How it was run: (§1)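 Minimum fungicidal concentration taken from the broth microdilution plates. From each well with complete inhibition (optically clear), 20 ul is plated on potato dextrose agar. Plates are incubated at 35°C for 24 to 48 h. The MFC is the lowest drug concentration giving no growth.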

Rhizopus arrhizus [2] = assay: Antifungal activity against drug-susceptible Rhizopus oryzae UTHSC 05-1502 at 5 ug by disk diffusion assay; type: functional; settings: read-out: DIZ
How it was run: (§2)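 Neo-Sensitabs tablet diffusion on Mueller-Hinton agar, following guidelines for molds; 9 mm tablets containing 5 µg posaconazole; inhibition zone diameter measured in mm; zone breakpoints applied at 24 h.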

Rhizopus arrhizus [3] = assay: Antifungal activity against drug-susceptible Rhizopus oryzae UTHSC 05-1502 by broth microdilution method; type: functional
How it was run: (§3)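 CLSI broth microdilution for filamentous fungi (M38-A2); MIC recorded in µg/ml against clinical isolates; breakpoints applied at 24 h.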

Rhizopus arrhizus [4] = assay: Antifungal activity against drug-susceptible Rhizopus oryzae UTHSC 04-2159 by broth microdilution method; type: functional; how it was run: as §3
Rhizopus arrhizus [5] = assay: Antifungal activity against drug-susceptible Rhizopus oryzae UTHSC 05-3132 by broth microdilution method; type: functional
How it was run: (§4)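 Posaconazole MIC in ug/ml, determined by broth microdilution following the CLSI guidelines for moulds (M38-A2).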

Rhizopus arrhizus [6] = assay: Antifungal activity against drug-intermediate Rhizopus oryzae UTHSC 05-3032 at 5 ug by disk diffusion assay; type: functional; settings: read-out: DIZ
How it was run: (§5)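 Neo-Sensitabs tablet diffusion on Mueller-Hinton agar, following the guidelines for molds. Tablets were 9 mm in diameter and held 5 µg of drug. The read-out was inhibition zone diameter in mm.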

Rhizopus arrhizus [7] = assay: Antifungal activity against drug-susceptible Rhizopus oryzae UTHSC 06-434 by broth microdilution method; type: functional; how it was run: as §4
Rhizopus arrhizus [8] = assay: Antifungal activity against drug-susceptible Rhizopus oryzae UTHSC 03-547 after 24 to 48 hrs; type: functional
How it was run: (§6)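 Minimum fungicidal concentration: 20 µl from each microdilution well showing complete inhibition (optically clear) plated on potato dextrose agar, incubated 35°C for 24 to 48 h; MFC taken as lowest drug concentration giving no growth.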

Rhizopus arrhizus [9] = assay: Antifungal activity against drug-susceptible Rhizopus oryzae UTHSC 03-228 after 24 to 48 hrs; type: functional
Rhizopus arrhizus [10] = assay: Antifungal activity against drug-susceptible Rhizopus oryzae UTHSC 04-1220 after 24 to 48 hrs; type: functional; how it was run: as §6
Rhizopus arrhizus [11] = assay: Antifungal activity against drug-susceptible Rhizopus oryzae UTHSC 06-731 by broth microdilution method; type: functional
Rhizopus arrhizus [12] = assay: Antifungal activity against drug-susceptible Rhizopus oryzae UTHSC 03-2970 after 24 to 48 hrs; type: functional
Rhizopus arrhizus [13] = assay: Antifungal activity against drug-susceptible Rhizopus oryzae UTHSC 03-511 infected in OF1 mouse assessed as reduction in kidney fungal load at 10-30 mg/kg, po bid; type: functional, organism-based
How it was run: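 Immunosuppressed male OF1 mice (cyclophosphamide 200 mg/kg i.p. plus 5-fluorouracil 150 mg/kg i.v., day −1) infected i.v. with 2 × 10^4 CFU; oral gavage twice daily from 24 h post-challenge; 10 mice/group killed day 4; kidneys homogenized in 2 ml saline, 10-fold dilutions plated on potato dextrose agar, 24 h at 35°C for CFU.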

Rhizopus arrhizus [14] = assay: Antifungal activity against drug-susceptible Rhizopus oryzae UTHSC 02-2882 infected in OF1 mouse assessed as reduction in kidney fungal load at 10-30 mg/kg, po bid; type: functional, organism-based
How it was run: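 Tissue burden in immunosuppressed male OF1 mice, using cyclophosphamide 200 mg/kg i.p. plus 5-fluorouracil 150 mg/kg i.v. on day −1. Mice received 2 × 10^4 CFU i.v. by tail vein, then oral gavage at 10, 20 or 30 mg/kg BID from 24 h post-challenge, with ceftazidime cover; untreated controls. Groups of 10 were killed on day 4. Kidneys and brains were homogenized in 2 ml saline, serially diluted 10-fold, plated on PDA and counted after 24 h at 35°C.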

Rhizopus arrhizus [15] = assay: Antifungal activity against drug-susceptible Rhizopus oryzae UTHSC 06-2457 at 5 ug by disk diffusion assay; type: functional; settings: read-out: DIZ
How it was run: (§7)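 Neo-Sensitabs tablet diffusion on Mueller-Hinton agar, run per the mould guidelines. Tablets are 9 mm in diameter and carry 5 ug posaconazole. The read-out is the inhibition zone diameter in mm.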

Rhizopus arrhizus [16] = assay: Antifungal activity against drug-susceptible Rhizopus oryzae UTHSC 06-1351 at 5 ug by disk diffusion assay; type: functional; settings: read-out: DIZ; how it was run: as §7
Rhizopus arrhizus [17] = assay: Antifungal activity against drug-susceptible Rhizopus oryzae UTHSC 412-546 by broth microdilution method; type: functional
Rhizopus arrhizus [18] = assay: Antifungal activity against drug-susceptible Rhizopus oryzae UTHSC 03-228 at 5 ug by disk diffusion assay; type: functional; settings: read-out: DIZ; how it was run: as §5
Rhizopus arrhizus [19] = assay: Antifungal activity against drug-susceptible Rhizopus oryzae UTHSC 06-1080 at 5 ug by disk diffusion assay; type: functional; settings: read-out: DIZ; how it was run: as §7
Rhizopus arrhizus [20] = assay: Antifungal activity against drug-susceptible Rhizopus oryzae UTHSC 05-1679 at 5 ug by disk diffusion assay; type: functional; settings: read-out: DIZ; how it was run: as §2
Rhizopus arrhizus [21] = assay: Antifungal activity against drug-intermediate Rhizopus oryzae UTHSC 05-114 at 5 ug by disk diffusion assay; type: functional; settings: read-out: DIZ; how it was run: as §5
Rhizopus arrhizus [22] = assay: Antifungal activity against drug-susceptible Rhizopus oryzae UTHSC 04-443 by broth microdilution method; type: functional; how it was run: as §3
Rhizopus arrhizus [23] = assay: Antifungal activity against drug-susceptible Rhizopus oryzae UTHSC 06-3913 after 24 to 48 hrs; type: functional; how it was run: as §1
Rhizopus arrhizus [24] = assay: Antifungal activity against drug-intermediate Rhizopus oryzae UTHSC 07-365 at 5 ug by disk diffusion assay; type: functional; settings: UTHSC 07-365, read-out: DIZ; how it was run: as §5
Rhizopus arrhizus [25] = assay: Antifungal activity against drug-intermediate Rhizopus oryzae UTHSC 04-3109 by broth microdilution method; type: functional
How it was run: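 Broth microdilution MIC in µg/ml, run per the CLSI (formerly NCCLS) guideline for filamentous fungi, M38-A2.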

Rhizopus arrhizus [26] = assay: Antifungal activity against drug-susceptible Rhizopus oryzae UTHSC 04-1241 after 24 to 48 hrs; type: functional; how it was run: as §6
Rhizopus arrhizus [27] = assay: Antifungal activity against drug-susceptible Rhizopus oryzae UTHSC 05-3580 after 24 to 48 hrs; type: functional; how it was run: as §1
Rhizopus arrhizus [28] = assay: Antifungal activity against drug-susceptible Rhizopus oryzae UTHSC 2868 at 5 ug by disk diffusion assay; type: functional; settings: read-out: DIZ
Rhizopus arrhizus [29] = assay: Antifungal activity against drug-susceptible Rhizopus oryzae UTHSC 04-2159 after 24 to 48 hrs; type: functional; how it was run: as §6
Rhizopus arrhizus [30] = assay: Antifungal activity against drug-intermediate Rhizopus oryzae UTHSC 04-3109 infected in OF1 mouse assessed as increase in mouse survival at 20-30 mg/kg, po bid treated 24 hrs after fungal infection; type: functional, organism-based
How it was run: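 Survival model in male OF1 mice, 30 g. Mice were immunosuppressed 1 day before infection with cyclophosphamide 200 mg/kg i.p. plus 5-fluorouracil 150 mg/kg i.v., then infected i.v. via lateral tail vein with 2 × 10^4 CFU in 0.2 ml saline. Oral gavage at 10, 20 or 30 mg/kg BID began 24 h post-challenge for 7 days. Ceftazidime 5 mg/day s.c. was given days 1–7. Groups of 10 were checked daily for 20 days; untreated controls.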

Rhizopus arrhizus [31] = assay: Antifungal activity against drug-susceptible Rhizopus oryzae UTHSC 06-4035 at 5 ug by disk diffusion assay; type: functional; settings: read-out: DIZ; how it was run: as §7
Rhizopus arrhizus [32] = assay: Antifungal activity against drug-susceptible Rhizopus oryzae UTHSC 03-1826 after 24 to 48 hrs; type: functional
Rhizopus arrhizus [33] = assay: Antifungal activity against drug-susceptible Rhizopus oryzae UTHSC 06-4133 at 5 ug by disk diffusion assay; type: functional; settings: read-out: DIZ; how it was run: as §7

## CC[C@@H]([C@H](C)O)n1ncn(-c2ccc(N3CCN(c4ccc(OC[C@@H]5CO[C@@](Cn6cncn6)(c6ccc(F)cc6F)C5)cc4)CC3)cc2)c1=O [POSACONAZOLE]
Rhizopus arrhizus [1]
  MFC: > 16 mg/L
Rhizopus arrhizus [2]
  zone of inhibition at 5 µg/disc: 21 mm
Rhizopus arrhizus [3]
  MIC: 0.5 mg/L (≈ 0.713 µM)
Rhizopus arrhizus [4]
  MIC: 0.5 mg/L (≈ 0.713 µM)
Rhizopus arrhizus [5]
  MIC: 0.5 mg/L (≈ 0.713 µM)
Rhizopus arrhizus [6]
  zone of inhibition at 5 µg/disc: 14 mm
Rhizopus arrhizus [7]
  MIC: 1 mg/L (≈ 1.43 µM)
Rhizopus arrhizus [8]
  MFC: 0.5 mg/L (≈ 0.713 µM)
Rhizopus arrhizus [9]
  MFC: 1 mg/L (≈ 1.43 µM)
Rhizopus arrhizus [10]
  MFC: 1 mg/L (≈ 1.43 µM)
Rhizopus arrhizus [11]
  MIC: 0.5 mg/L (≈ 0.713 µM)
Rhizopus arrhizus [12]
  MFC: 4 mg/L (≈ 5.71 µM)
Rhizopus arrhizus [13]
  Activity: Active
Rhizopus arrhizus [14]
  Activity: Active
Rhizopus arrhizus [15]
  zone of inhibition at 5 µg/disc: 14 mm
Rhizopus arrhizus [16]
  zone of inhibition at 5 µg/disc: 25 mm
Rhizopus arrhizus [17]
  MIC: 1 mg/L (≈ 1.43 µM)
Rhizopus arrhizus [18]
  zone of inhibition at 5 µg/disc: 25 mm
Rhizopus arrhizus [19]
  zone of inhibition at 5 µg/disc: 18 mm
Rhizopus arrhizus [20]
  zone of inhibition at 5 µg/disc: 18 mm
Rhizopus arrhizus [21]
  zone of inhibition at 5 µg/disc: 15 mm
Rhizopus arrhizus [22]
  MIC: 0.5 mg/L (≈ 0.713 µM)
Rhizopus arrhizus [23]
  MFC: 4 mg/L (≈ 5.71 µM)
Rhizopus arrhizus [24]
  zone of inhibition at 5 µg/disc: 15 mm
Rhizopus arrhizus [25]
  MIC: 2 mg/L (≈ 2.85 µM)
Rhizopus arrhizus [26]
  MFC: 0.5 mg/L (≈ 0.713 µM)
Rhizopus arrhizus [27]
  MFC: 1 mg/L (≈ 1.43 µM)
Rhizopus arrhizus [28]
  zone of inhibition at 5 µg/disc: 19 mm
Rhizopus arrhizus [29]
  MFC: 1 mg/L (≈ 1.43 µM)
Rhizopus arrhizus [30]
  Activity: Active
Rhizopus arrhizus [31]
  zone of inhibition at 5 µg/disc: 17 mm
Rhizopus arrhizus [32]
  MFC: 0.5 mg/L (≈ 0.713 µM)
Rhizopus arrhizus [33]
  zone of inhibition at 5 µg/disc: 23 mm
